Reference: ChEMBL document CHEMBL1255355, “Characterization of a naturally occurring class D beta-lactamase from Achromobacter xylosoxidans” (Antimicrob Agents Chemother, 2008)
≈ marks a conversion by molar mass, not a printed value. Calls of active or inactive are those of the source. No cut-off for these calls is given here.

Tests used:
[1] = system: Achromobacter xylosoxidans; assay: Antibacterial activity against Achromobacter xylosoxidans TB1 by agar dilution method; format: functional
How it was run: (§1)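 MICs of β-lactams measured by agar dilution, with interpretation per CLSI guidelines. Combination tests used clavulanic acid or tazobactam at a fixed 4 μg/ml. Reference strain CIP69598 and clinical isolates MER, TB1, LOL and DUC, identified by API 32-GN. Cultures routinely grown in TS broth at 37°C.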

[2] = system: Achromobacter xylosoxidans; assay: Antibacterial activity against Achromobacter xylosoxidans CIP69598 by agar dilution method; format: functional; how it was run: as §1
[3] = system: Achromobacter xylosoxidans; assay: Antibacterial activity against Achromobacter xylosoxidans MER by agar dilution method; format: functional; how it was run: as §1
[4] = system: Achromobacter xylosoxidans; assay: Antibacterial activity against Achromobacter xylosoxidans LOL by agar dilution method; format: functional; how it was run: as §1
[5] = system: Achromobacter xylosoxidans; assay: Antibacterial activity against Achromobacter xylosoxidans DUC by agar dilution method; format: functional; how it was run: as §1
Escherichia coli [6] = assay: microbe, parasite or virus in culture; format: functional; conditions: TOP10
[7] = system: Achromobacter xylosoxidans; assay: Ratio of Kcat to Km for Achromobacter xylosoxidans CIP69598 beta-lactamase OXA-114a expressed in Escherichia coli TOP10; parameters: unit not given here
How it was run: (§2)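 OXA-114a purified from E. coli TOP10(p6S3) grown overnight in TS broth with kanamycin 30 μg/ml and ampicillin 50 μg/ml, by sonication, spermine, Q-Sepharose (pH 8.8) and S-Sepharose (pH 6.5) steps. Initial hydrolysis rates read by UV spectrophotometry at 30°C in 100 mM Tris-H2SO4-300 mM K2SO4 pH 7.0 with 10 mM NaHCO3. kcat and Km are means of three independent experiments.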

[8] = system: Achromobacter xylosoxidans; assay: Activity of Achromobacter xylosoxidans CIP69598 beta-lactamase OXA-114a expressed in Escherichia coli TOP10 assessed as compound hydrolysis; how it was run: as §2
Escherichia coli [9] = assay: Antibacterial activity against Escherichia coli TOP10 by agar dilution method; format: functional
How it was run: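 MIC determined by agar dilution; results interpreted per CLSI guidelines. E. coli TOP10 serves as the cloning host. Bacteria were routinely grown in Trypticase soy broth at 37°C.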

[10] = system: Achromobacter xylosoxidans; assay: Induction of Achromobacter xylosoxidans CIP69598 beta-lactamase OXA-114a expressed in Escherichia coli TOP10 assessed as imipenem hydrolysis
How it was run: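 Hydrolysis measured with 100 μM benzylpenicillin or imipenem as substrate. One unit hydrolyzes 1 μmol substrate/min. Protein measured against a bovine albumin standard.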

[11] = system: Achromobacter xylosoxidans; assay: Antibacterial activity against Achromobacter xylosoxidans LOL in presence of 4 ug/ml clavulanic acid by agar dilution method; format: functional; how it was run: as §1
Escherichia coli [12] = assay: Antibacterial activity against Escherichia coli TOP10 in presence of 4 ug/ml clavulanic acid by agar dilution method; format: functional
How it was run: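 Agar dilution MICs of β-lactams, with clavulanic acid held at a fixed 4 μg/ml alongside each β-lactam. Results were interpreted against CLSI guidelines. Strains were routinely grown in Trypticase soy broth at 37°C. The E. coli TOP10 host was tested, including TOP10 carrying a pBK-CMV clone of the chromosomal A. xylosoxidans CIP69598 class D β-lactamase gene.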

[13] = system: Achromobacter xylosoxidans; assay: Antibacterial activity against Achromobacter xylosoxidans CIP69598 in presence of 4 ug/ml clavulanic acid by agar dilution method; format: functional; how it was run: as §1
[14] = system: Achromobacter xylosoxidans; assay: Antibacterial activity against Achromobacter xylosoxidans TB1 in presence of 4 ug/ml clavulanic acid by agar dilution method; format: functional; how it was run: as §1
[15] = system: Achromobacter xylosoxidans; assay: Antibacterial activity against Achromobacter xylosoxidans MER in presence of 4 ug/ml clavulanic acid by agar dilution method; format: functional; how it was run: as §1
[16] = system: Achromobacter xylosoxidans; assay: Antibacterial activity against Achromobacter xylosoxidans DUC in presence of 4 ug/ml clavulanic acid by agar dilution method; format: functional; how it was run: as §1
Escherichia coli [17] = assay: Antibacterial activity against Escherichia coli TOP10 harboring recombinant p6S3 expressing beta lactamase OXA-114a in presence of 4 ug/ml clavulanic acid by agar dilution method; format: functional
How it was run: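 Agar dilution MIC with clavulanic acid held at a fixed 4 μg/ml; interpreted per CLSI guidelines. Host E. coli TOP10 was electroporated with p6S3, a kanamycin-resistant pBK-CMV vector carrying a Sau3AI partial-digest fragment of A. xylosoxidans CIP69598 genomic DNA. Routine growth was in Trypticase soy broth at 37°C.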

[18] = system: Achromobacter xylosoxidans; assay: Antibacterial activity against Achromobacter xylosoxidans CIP69598 in presence of 4 ug/ml Tazobactam by agar dilution method; format: functional; how it was run: as §1
[19] = system: Achromobacter xylosoxidans; assay: Antibacterial activity against Achromobacter xylosoxidans LOL in presence of 4 ug/ml Tazobactam by agar dilution method; format: functional; how it was run: as §1
Escherichia coli [20] = assay: Antibacterial activity against Escherichia coli TOP10 harboring recombinant p6S3 expressing beta lactamase OXA-114a in presence of 4 ug/ml Tazobactam by agar dilution method; format: functional
How it was run: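 MICs by agar dilution, with tazobactam held at a fixed 4 μg/ml and results read against CLSI guidelines. Strain is E. coli TOP10 carrying p6S3, a kanamycin-resistant pBK-CMV vector holding a partial Sau3AI fragment of A. xylosoxidans CIP69598 genomic DNA. It was selected on ticarcillin 50 mg/liter plus kanamycin 30 mg/liter. Cultures were routinely grown in TS broth at 37°C.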

[21] = Inhibition of Achromobacter xylosoxidans CIP69598 beta-lactamase OXA-114a expressed in Escherichia coli TOP10 assessed as reduction of benzyl-penicillin hydrolysis
How it was run: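 Ki obtained by competition with benzylpenicillin as reporter substrate. Purified enzyme, 30°C, 100 mM Tris-H2SO4-300 mM K2SO4 pH 7.0 with 10 mM NaHCO3. Initial rates read by UV spectrophotometry. Means of three independent experiments.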

[22] = system: Achromobacter xylosoxidans; assay: Antibacterial activity against Achromobacter xylosoxidans DUC in presence of 4 ug/ml Tazobactam by agar dilution method; format: functional; how it was run: as §1
[23] = system: Achromobacter xylosoxidans; assay: Antibacterial activity against Achromobacter xylosoxidans TB1 in presence of 4 ug/ml Tazobactam by agar dilution method; format: functional; how it was run: as §1
Escherichia coli [24] = assay: Antibacterial activity against Escherichia coli TOP10 in presence of 4 ug/ml Tazobactam by agar dilution method; format: functional
How it was run: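 Plasmid-free E. coli TOP10 cloning host, tested by agar dilution MIC with tazobactam at a fixed 4 μg/ml and interpreted per CLSI guidelines. Cultures were routinely grown in Trypticase soy broth at 37°C.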

[25] = system: Achromobacter xylosoxidans; assay: Antibacterial activity against Achromobacter xylosoxidans MER in presence of 4 ug/ml Tazobactam by agar dilution method; format: functional; how it was run: as §1

SMILES | MIC [1] | MIC [2] | MIC [3] | MIC [4] | MIC [5] | MIC (Escherichia coli [6]) | kcat [8] | MIC (Escherichia coli [9]) | other results
C[C@H]1[C@H](NC(=O)/C(=N\OC(C)(C)C(=O)O)c2csc(N)n2)C(=O)N1S(=O)(=O)O [AZTREONAM] | > 64 µg/mL | > 64 µg/mL | > 64 µg/mL | > 64 µg/mL | > 64 µg/mL |  |  |  | 
CO/N=C(\C(=O)N[C@@H]1C(=O)N2C(C(=O)[O-])=C(C[N+]3(C)CCCC3)CS[C@H]12)c1csc(N)n1 | > 64 µg/mL | 64 µg/mL (≈ 133 µM) | > 64 µg/mL | > 64 µg/mL | > 64 µg/mL | 0.12 µg/mL (≈ 0.25 µM) |  |  | 
CC1(C)S[C@@H]2[C@H](NC(=O)Cc3ccccc3)C(=O)N2[C@H]1C(=O)O |  |  |  |  |  |  | 0.1 s⁻¹ |  | Ratio [7]: 10; Km [8]: 10 µM
CO[C@@]1(NC(=O)Cc2cccs2)C(=O)N2C(C(=O)O)=C(COC(N)=O)CS[C@@H]21 [CEFOXITIN] | > 64 µg/mL | > 64 µg/mL | > 64 µg/mL | > 64 µg/mL | > 64 µg/mL | 4 µg/mL (≈ 9.36 µM) | < 0.01 s⁻¹ | 4 µg/mL (≈ 9.36 µM) | Activity [10]: inactive
CC1(C)S[C@@H]2[C@H](NC(=O)[C@H](N)c3ccc(O)cc3)C(=O)N2[C@H]1C(=O)O [AMOXICILLIN] | 8 µg/mL (≈ 21.9 µM) | 16 µg/mL (≈ 43.8 µM) | 2 µg/mL (≈ 5.47 µM) | > 64 µg/mL | 1 µg/mL (≈ 2.74 µM) | 16 µg/mL (≈ 43.8 µM) |  | 2 µg/mL (≈ 5.47 µM) | MIC [11]: 8 µg/mL; MIC (Escherichia coli [12]): 2 µg/mL; MIC [13]: 4 µg/mL; MIC [14]: 8 µg/mL; MIC [15]: 1 µg/mL; MIC [16]: 1 µg/mL; MIC (Escherichia coli [17]): 16 µg/mL
CCN1CCN(C(=O)N[C@@H](C(=O)N[C@@H]2C(=O)N3[C@@H]2SC(C)(C)[C@@H]3C(=O)O)c2ccccc2)C(=O)C1=O [PIPERACILLIN] | 2 µg/mL (≈ 3.86 µM) | 1 µg/mL (≈ 1.93 µM) | 1 µg/mL (≈ 1.93 µM) | 4 µg/mL (≈ 7.73 µM) | 1 µg/mL (≈ 1.93 µM) | 4 µg/mL (≈ 7.73 µM) | 0.5 s⁻¹ | 1 µg/mL (≈ 1.93 µM) | Ratio [7]: 100; MIC [18]: 0.5 µg/mL; MIC [19]: 4 µg/mL; MIC (Escherichia coli [20]): 4 µg/mL; Ki [21]: 1000 nM; MIC [22]: 0.5 µg/mL; MIC [23]: 1 µg/mL; MIC (Escherichia coli [24]): 1 µg/mL; MIC [25]: 0.5 µg/mL
CC1(C)S[C@@H]2[C@H](NC(=O)[C@H](C(=O)O)c3ccsc3)C(=O)N2[C@H]1C(=O)O [TICARCILLIN] | 1 µg/mL (≈ 2.6 µM) | 4 µg/mL (≈ 10.4 µM) | 1 µg/mL (≈ 2.6 µM) | > 64 µg/mL | 1 µg/mL (≈ 2.6 µM) | 4 µg/mL (≈ 10.4 µM) | 0.1 s⁻¹ | 2 µg/mL (≈ 5.2 µM) | MIC [11]: > 64 µg/mL; Ratio [7]: 2.5; MIC (Escherichia coli [12]): 2 µg/mL; Km [8]: 40 µM; MIC [13]: 4 µg/mL; MIC [14]: 1 µg/mL; MIC [15]: 1 µg/mL; MIC [16]: 1 µg/mL; MIC (Escherichia coli [17]): 4 µg/mL
C[C@@H](O)[C@H]1C(=O)N2C(C(=O)O)=C(SCCNC=N)C[C@H]12 [IMIPENEM ANHYDROUS] | 1 µg/mL (≈ 3.34 µM) | 4 µg/mL (≈ 13.4 µM) | 1 µg/mL (≈ 3.34 µM) | 4 µg/mL (≈ 13.4 µM) | 1 µg/mL (≈ 3.34 µM) |  | > 0.1 s⁻¹ |  | Km [8]: > 2000 µM; Activity [10]: inactive
Cc1onc(-c2ccccc2)c1C(=O)N[C@@H]1C(=O)N2[C@@H]1SC(C)(C)[C@@H]2C(=O)O |  |  |  |  |  |  | < 0.01 s⁻¹ |  | 
CO/N=C(\C(=O)N[C@@H]1C(=O)N2C(C(=O)O)=C(COC(N)=O)CS[C@H]12)c1ccco1 [CEFUROXIME] | > 64 µg/mL | > 64 µg/mL | > 64 µg/mL | > 64 µg/mL | > 64 µg/mL | 4 µg/mL (≈ 9.43 µM) |  | 2 µg/mL (≈ 4.71 µM) | 
CO[C@@]1(NC(=O)C(C(=O)O)c2ccc(O)cc2)C(=O)N2C(C(=O)O)=C(CSc3nnnn3C)CO[C@@H]21 (stereo not given in full) [MOXALACTAM] | 2 µg/mL (≈ 3.84 µM) | 2 µg/mL (≈ 3.84 µM) | 2 µg/mL (≈ 3.84 µM) | 1 µg/mL (≈ 1.92 µM) | 2 µg/mL (≈ 3.84 µM) | 1 µg/mL (≈ 1.92 µM) |  | 1 µg/mL (≈ 1.92 µM) | 
CO/N=C(\C(=O)N[C@@H]1C(=O)N2C(C(=O)O)=C(COC(C)=O)CS[C@H]12)c1csc(N)n1 [CEFOTAXIME] | > 64 µg/mL | > 64 µg/mL | > 64 µg/mL | > 64 µg/mL | > 64 µg/mL | 0.25 µg/mL (≈ 0.549 µM) | < 0.01 s⁻¹ | 0.12 µg/mL (≈ 0.263 µM) | 
CC(=O)OCC1=C(C(=O)O)N2C(=O)[C@@H](NC(=O)Cc3cccs3)[C@H]2SC1 [CEPHALOTHIN] | 32 µg/mL (≈ 80.7 µM) | > 64 µg/mL | 32 µg/mL (≈ 80.7 µM) | > 64 µg/mL | 32 µg/mL (≈ 80.7 µM) | 8 µg/mL (≈ 20.2 µM) | 0.5 s⁻¹ | 2 µg/mL (≈ 5.04 µM) | Ratio [7]: 30; Km [8]: 15 µM
CC(C)(O/N=C(\C(=O)N[C@@H]1C(=O)N2C(C(=O)[O-])=C(C[n+]3ccccc3)CS[C@H]12)c1csc(N)n1)C(=O)O [CEFTAZIDIME] | 4 µg/mL (≈ 7.32 µM) | 4 µg/mL (≈ 7.32 µM) | 16 µg/mL (≈ 29.3 µM) | 4 µg/mL (≈ 7.32 µM) | 8 µg/mL (≈ 14.6 µM) | 0.06 µg/mL (≈ 0.11 µM) | < 0.01 s⁻¹ | 0.06 µg/mL (≈ 0.11 µM) | 
